Results as given in ChEMBL document CHEMBL1140692, “Toward the development of chemoprevention agents. Part II: Chemo-enzymatic synthesis and anti-inflammatory activities of a new class of 5-amino-2-substitutedphenyl-1,3-dioxacycloalkanes” (Bioorg Med Chem, 2007).

Key:
Mus musculus [1] = assay: Antiinflammatory activity in Kunming mouse assessed as inhibition of xylene-induced ear edema at 5 mg/kg, po after […]rs; assay type: functional
Outline: (§1)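 Male Kunming mice receive the agent orally as a suspension in 0.5% CMC; the vehicle group gets CMC alone. After 30 min, 0.03 ml xylene is applied to both surfaces of the right ear, and the left ear serves as control. At 2 h, mice are killed and 7-mm ear punches are weighed. Edema is taken as right minus left punch weight, and inhibition is calculated versus vehicle. n = 11; ANOVA.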

[2] = Permeability from basolateral to apical side of human Caco-2 cell membrane; assay type: ADME, cell-based
[3] = Permeability from apical to basolateral side of human Caco-2 cell membrane; assay type: ADME, cell-based
Mus musculus [4] = assay: Gastrointestinal toxicity in mouse assessed as tail bleeding time at 200 mg/kg, po after 90 mins; assay type: organism-based; set-up: dose 200 mg/kg, route oral; settings: in vivo, 1.5 h
Outline: (§2)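 Male mice (18–22 g) are dosed orally and compared with an NS group. At 30, 45, 60 and 90 min after dosing, each mouse is restrained in a tube holder and a 2-mm cut is made on the tail. Blood is wiped away every 30 s until flow stops, and the time to cessation is recorded.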

Caco-2 = assay: Ratio of permeability from apical to basolateral side over basolateral to apical side of human Caco-2 cell membrane; assay type: ADME, cell-based
[5] = Inhibition of bovine brain PKC; set-up: species or system Bos taurus
Mus musculus [6] = assay: Antiinflammatory activity in Kunming mouse assessed as inhibition of xylene-induced ear edema at 10 mg/kg, po after […]rs; assay type: functional; outline: as §1
Mus musculus [7] = assay: Antiinflammatory activity in Kunming mouse assessed as inhibition of xylene-induced ear edema at 20 mg/kg, po after […]rs; assay type: functional; outline: as §1
Mus musculus [8] = assay: Gastrointestinal toxicity in mouse assessed as tail bleeding time at 200 mg/kg, po after 60 mins; assay type: organism-based; set-up: dose 200 mg/kg, route oral; settings: in vivo, 1 h; outline: as §2
Mus musculus [9] = assay: Gastrointestinal toxicity in mouse assessed as tail bleeding time at 200 mg/kg, po after 45 mins; assay type: organism-based; set-up: dose 200 mg/kg, route oral; settings: in vivo, 0.75 h; outline: as §2
Mus musculus [10] = assay: Gastrointestinal toxicity in mouse assessed as tail bleeding time at 200 mg/kg, po after 30 mins; assay type: organism-based; set-up: dose 200 mg/kg, route oral; settings: in vivo, 0.5 h; outline: as §2
Mus musculus [11] = assay: Antiinflammatory activity in Kunming mouse assessed as inhibition of xylene-induced ear edema at 30 mg/kg, po after […]rs; assay type: functional; outline: as §1

Papp B→A [2] [×10⁻⁶ cm/s] | Papp A→B [3] [×10⁻⁶ cm/s] | Ratio (Caco-2) | IC50 [5] [µM] | Compound | inhibition in vivo at 5 mg/kg (Mus musculus [1]) [%] | Time (Mus musculus [4]) [s] | inhibition in vivo at 10 mg/kg (Mus musculus [6]) [%] | inhibition in vivo at 20 mg/kg (Mus musculus [7]) [%] | Time (Mus musculus [8]) [s] | Time (Mus musculus [9]) [s] | Time (Mus musculus [10]) [s] | inhibition in vivo at 30 mg/kg (Mus musculus [11]) [%]
6.96 | 13 | 1.87 | 890 | C[C@@H]1O[C@@H](c2ccc([N+](=O)[O-])cc2)OC[C@H]1N | 42.3 | 118.9 | 58 | 78.5 | 117.2 | 119.2 | 118.4 | 
 |  |  |  | CC(=O)Oc1ccccc1C(=O)O [ASPIRIN] |  |  |  | 40.7 |  |  |  | 40.7
